Results published in ChEMBL document CHEMBL4118097, “Selective Inhibitors of Dual Leucine Zipper Kinase (DLK, MAP3K12) with Activity in a Model of Alzheimer's Disease” (J Med Chem, 2017).

Legend:
[1] = biological target: Macrophage colony-stimulating factor 1 receptor (Homo sapiens, UniProt P07333); assay: Inhibition of recombinant His-tagged human CSF1R cytoplasmic domain (538 to 910 residues) expressed in baculovirus expression system at 1 uM by FRET assay relative to control
In short: (§1)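 Single-point screen at 1 μM compound in a 220-kinase panel run by Life Technologies (SelectScreen). Z′-LYTE format: phosphorylation of a labeled peptide substrate read by FRET. Values are reported as percent inhibition.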

[2] = biological target: Casein kinase II subunit alpha (Homo sapiens) (UniProt P68400); assay: Inhibition of CK2alpha1 (unknown origin) at 1 uM by FRET assay relative to control
Chain of Casein kinase II subunit alpha (Homo sapiens) (P68400 whole entry, looked up): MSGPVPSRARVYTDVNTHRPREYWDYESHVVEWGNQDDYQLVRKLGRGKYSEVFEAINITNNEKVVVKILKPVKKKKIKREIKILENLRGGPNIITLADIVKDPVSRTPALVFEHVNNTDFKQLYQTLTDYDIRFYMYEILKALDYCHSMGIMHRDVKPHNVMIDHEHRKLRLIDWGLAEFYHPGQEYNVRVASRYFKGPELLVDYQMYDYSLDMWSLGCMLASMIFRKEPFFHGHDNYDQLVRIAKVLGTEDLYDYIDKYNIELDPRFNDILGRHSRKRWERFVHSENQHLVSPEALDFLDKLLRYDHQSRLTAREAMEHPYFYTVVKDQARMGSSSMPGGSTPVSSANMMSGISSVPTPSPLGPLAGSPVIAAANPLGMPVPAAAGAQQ

[3] = biological target: Serine/threonine-protein kinase Chk1 (Homo sapiens) (UniProt O14757); assay: Inhibition of recombinant full length His-tagged human CHK1 expressed in baculovirus expression system at 1 uM by FRET assay relative to control
[4] = biological target: CDK2/Cyclin A2 (Homo sapiens) (UniProt P24941+P20248); assay: Inhibition of recombinant full length His-tagged human CDK2/CyclinA expressed in baculovirus expression system at 1 uM by FRET assay relative to control
[5] = biological target: Calcium/calmodulin-dependent protein kinase type II subunit alpha (Homo sapiens) (UniProt Q9UQM7); assay: Inhibition of CamK2alpha (unknown origin) at 1 uM by FRET assay relative to control
Chain of Calcium/calmodulin-dependent protein kinase type II subunit alpha (Homo sapiens) (Q9UQM7 whole entry, the tested form may be a part): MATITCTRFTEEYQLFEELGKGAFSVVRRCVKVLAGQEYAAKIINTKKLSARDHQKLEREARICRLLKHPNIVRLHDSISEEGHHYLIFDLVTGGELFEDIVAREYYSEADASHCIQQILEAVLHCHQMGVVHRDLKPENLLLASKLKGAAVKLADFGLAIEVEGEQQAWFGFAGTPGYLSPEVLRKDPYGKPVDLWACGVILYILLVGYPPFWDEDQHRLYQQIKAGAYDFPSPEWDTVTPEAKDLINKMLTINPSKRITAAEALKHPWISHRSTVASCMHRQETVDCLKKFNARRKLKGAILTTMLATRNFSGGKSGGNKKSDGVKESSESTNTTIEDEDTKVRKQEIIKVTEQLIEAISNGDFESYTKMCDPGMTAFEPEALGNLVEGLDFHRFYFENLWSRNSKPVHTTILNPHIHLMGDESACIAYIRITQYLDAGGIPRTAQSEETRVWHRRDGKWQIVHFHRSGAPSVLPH

[6] = biological target: Protein-tyrosine kinase 6 (Homo sapiens) (UniProt Q13882); assay: Inhibition of recombinant full length His-tagged human Brk cytoplasmic domain expressed in baculovirus expression system at 1 uM by FRET assay relative to control
[7] = biological target: Cytoplasmic tyrosine-protein kinase BMX (Homo sapiens) (UniProt P51813); assay: Inhibition of recombinant full length His-tagged human Bmx cytoplasmic domain expressed in Baculovirus expression system at 1 uM by FRET assay relative to control
Chain of Cytoplasmic tyrosine-protein kinase BMX (Homo sapiens) (P51813 whole entry, the tested form may be a part): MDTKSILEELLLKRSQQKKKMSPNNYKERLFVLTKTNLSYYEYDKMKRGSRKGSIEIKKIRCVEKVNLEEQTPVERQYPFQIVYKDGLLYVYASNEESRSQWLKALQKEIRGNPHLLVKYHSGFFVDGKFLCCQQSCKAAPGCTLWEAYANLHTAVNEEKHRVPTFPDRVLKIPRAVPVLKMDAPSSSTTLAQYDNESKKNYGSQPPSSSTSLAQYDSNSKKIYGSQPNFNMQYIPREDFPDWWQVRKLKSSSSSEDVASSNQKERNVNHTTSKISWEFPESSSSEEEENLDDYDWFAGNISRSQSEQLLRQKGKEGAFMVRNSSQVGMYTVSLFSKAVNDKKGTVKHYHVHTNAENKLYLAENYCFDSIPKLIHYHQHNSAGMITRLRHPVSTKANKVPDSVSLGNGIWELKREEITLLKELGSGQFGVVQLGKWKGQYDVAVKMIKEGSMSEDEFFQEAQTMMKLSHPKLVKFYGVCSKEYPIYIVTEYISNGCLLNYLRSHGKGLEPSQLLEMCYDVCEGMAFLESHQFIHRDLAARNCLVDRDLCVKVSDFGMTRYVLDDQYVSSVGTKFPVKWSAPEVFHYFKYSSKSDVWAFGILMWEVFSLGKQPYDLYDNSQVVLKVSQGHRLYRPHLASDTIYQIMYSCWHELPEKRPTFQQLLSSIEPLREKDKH

[8] = biological target: Mitogen-activated protein kinase 8 (Homo sapiens, UniProt P45983); assay: Inhibition of recombinant full length His-tagged human JNK1alpha1 expressed in baculovirus expression system at 1 uM by FRET assay relative to control
[9] = biological target: Tyrosine-protein kinase JAK1 (Homo sapiens) (UniProt P23458); assay: Inhibition of recombinant GST-tagged human JAK1 catalytic domain (866 to 1154 residues) expressed in baculovirus expression system at 1 uM by FRET relative to control; in short: as §1
[10] = biological target: Beta-adrenergic receptor kinase 1 (Homo sapiens) (UniProt P25098); assay: Inhibition of recombinant full length His-tagged human GRK2 expressed in baculovirus expression system at 1 uM by FRET relative to control
[11] = biological target: Ephrin type-B receptor 3 (Homo sapiens) (UniProt P54753); assay: Inhibition of recombinant GST-tagged human EphB3 cytoplasmic domain expressed in baculovirus expression system at 1 uM by FRET assay relative to control; in short: as §1
[12] = biological target: Protein kinase C delta type (Homo sapiens) (UniProt Q05655); assay: Inhibition of recombinant full length human PKCdelta expressed in baculovirus expression system at 1 uM by FRET assay relative to control
[13] = biological target: Protein kinase C alpha type (Homo sapiens) (UniProt P17252); assay: Inhibition of recombinant full length human PKCalpha expressed in baculovirus expression system at 1 uM by FRET assay relative to control
[14] = biological target: Serine/threonine-protein kinase NLK (Homo sapiens) (UniProt Q9UBE8); assay: Inhibition of recombinant full length GST-tagged human NLK expressed in baculovirus expression system at 1 uM by FRET assay relative to control
In short: (§2)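 Single-concentration screen at 1 μM in Life Technologies SelectScreen, across a 220-kinase panel. Z′-LYTE format measures phosphorylation of a labeled peptide by FRET. Results are reported as percent inhibition.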

[15] = biological target: Myosin light chain kinase (Homo sapiens) (UniProt Q32MK0); assay: Inhibition of recombinant human full length N-terminal GST-tagged caMLCK expressed in baculovirus expression system at 1 uM by FRET assay relative to control
[16] = biological target: MAP kinase-interacting serine/threonine-protein kinase 1 (Homo sapiens) (UniProt Q9BUB5); assay: Inhibition of recombinant human N-terminal full length GST-tagged MKNK1 expressed in baculovirus at 1 uM by FRET assay relative to control
[17] = biological target: TGF-beta receptor type-1 (Homo sapiens) (UniProt P36897); assay: Inhibition of recombinant full length N-terminal GST-tagged human TGFBR1 (200 to 503 residues) expressed in baculovirus expression system at 1 uM by FRET assay relative to control
[18] = biological target: Serine/threonine-protein kinase TAO2 (Homo sapiens) (UniProt Q9UL54); assay: Inhibition of recombinant GST-tagged human TAO2 catalytic domain (1 to 314 residues) expressed in baculovirus expression system at 1 uM by FRET assay relative to control; in short: as §1
Chain of Serine/threonine-protein kinase TAO2 (Homo sapiens) (Q9UL54 whole entry, the tested form may be a part): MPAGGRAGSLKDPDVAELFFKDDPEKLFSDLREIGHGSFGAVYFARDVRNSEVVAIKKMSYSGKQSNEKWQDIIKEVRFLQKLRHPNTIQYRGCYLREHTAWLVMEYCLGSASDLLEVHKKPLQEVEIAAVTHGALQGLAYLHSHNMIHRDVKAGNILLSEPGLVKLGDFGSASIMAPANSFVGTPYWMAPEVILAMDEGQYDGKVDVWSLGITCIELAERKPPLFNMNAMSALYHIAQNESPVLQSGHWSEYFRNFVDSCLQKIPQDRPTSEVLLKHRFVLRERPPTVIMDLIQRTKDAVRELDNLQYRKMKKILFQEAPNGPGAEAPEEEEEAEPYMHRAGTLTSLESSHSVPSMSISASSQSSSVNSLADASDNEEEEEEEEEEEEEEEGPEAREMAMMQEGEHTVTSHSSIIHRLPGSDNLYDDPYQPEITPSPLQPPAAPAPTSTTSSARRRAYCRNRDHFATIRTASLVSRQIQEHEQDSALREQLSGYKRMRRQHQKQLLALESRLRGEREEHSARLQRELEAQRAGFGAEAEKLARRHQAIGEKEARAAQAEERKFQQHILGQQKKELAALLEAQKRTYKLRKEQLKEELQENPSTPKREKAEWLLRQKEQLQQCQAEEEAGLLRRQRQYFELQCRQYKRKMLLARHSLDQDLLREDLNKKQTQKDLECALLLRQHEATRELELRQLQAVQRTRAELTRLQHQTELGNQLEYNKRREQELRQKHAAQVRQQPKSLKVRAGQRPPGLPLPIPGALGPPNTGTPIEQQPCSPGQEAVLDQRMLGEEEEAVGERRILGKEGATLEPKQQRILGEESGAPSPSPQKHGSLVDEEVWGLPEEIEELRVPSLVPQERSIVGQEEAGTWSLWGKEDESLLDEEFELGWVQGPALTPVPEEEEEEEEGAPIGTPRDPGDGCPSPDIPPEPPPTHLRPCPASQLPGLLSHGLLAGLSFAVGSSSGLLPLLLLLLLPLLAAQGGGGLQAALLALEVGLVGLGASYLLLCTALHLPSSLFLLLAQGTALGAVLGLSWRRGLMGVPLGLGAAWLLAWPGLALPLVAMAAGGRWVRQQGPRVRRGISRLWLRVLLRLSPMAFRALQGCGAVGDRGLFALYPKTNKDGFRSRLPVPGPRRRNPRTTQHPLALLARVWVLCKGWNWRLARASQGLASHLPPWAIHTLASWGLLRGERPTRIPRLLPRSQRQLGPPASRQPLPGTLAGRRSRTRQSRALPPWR

[19] = biological target: Proto-oncogene tyrosine-protein kinase Src (Homo sapiens) (UniProt P12931); assay: Inhibition of recombinant full length C-terminal His-tagged human Src cytoplasmic domain expressed in baculovirus expression system at 1 uM by FRET assay relative to control; in short: as §2
[20] = biological target: Serine/threonine-protein kinase Sgk3 (Homo sapiens) (UniProt Q96BR1); assay: Inhibition of recombinant full length GST-tagged human SGK3 catalytic domain (87 to 496 residues) expressed in baculovirus expression system at 1 uM by FRET assay relative to control; in short: as §2
[21] = biological target: Tyrosine-protein kinase receptor TYRO3 (Homo sapiens) (UniProt Q06418); assay: Inhibition of recombinant full length GST-tagged human Rse cytoplasmic domain (451 to 890 residues) expressed in baculovirus expression system at 1 uM by FRET assay relative to control; in short: as §2
[22] = biological target: Serine/threonine-protein kinase N1 (Homo sapiens) (UniProt Q16512); assay: Inhibition of full length recombinant GST-tagged human PRK1 expressed in baculovirus expression system at 1 uM by FRET assay relative to control
[23] = biological target: Mitogen-activated protein kinase 10 (Homo sapiens, UniProt P53779); assay: Inhibition of recombinant full length GST-tagged human JNK3 expressed in baculovirus expression system by FRET assay
[24] = biological target: Adenosine receptor A2a (Homo sapiens) (UniProt P29274); assay: Binding affinity to recombinant human A2A adenosine receptor at 10 uM relative to control
Chain of Adenosine receptor A2a (Homo sapiens) (P29274 whole entry): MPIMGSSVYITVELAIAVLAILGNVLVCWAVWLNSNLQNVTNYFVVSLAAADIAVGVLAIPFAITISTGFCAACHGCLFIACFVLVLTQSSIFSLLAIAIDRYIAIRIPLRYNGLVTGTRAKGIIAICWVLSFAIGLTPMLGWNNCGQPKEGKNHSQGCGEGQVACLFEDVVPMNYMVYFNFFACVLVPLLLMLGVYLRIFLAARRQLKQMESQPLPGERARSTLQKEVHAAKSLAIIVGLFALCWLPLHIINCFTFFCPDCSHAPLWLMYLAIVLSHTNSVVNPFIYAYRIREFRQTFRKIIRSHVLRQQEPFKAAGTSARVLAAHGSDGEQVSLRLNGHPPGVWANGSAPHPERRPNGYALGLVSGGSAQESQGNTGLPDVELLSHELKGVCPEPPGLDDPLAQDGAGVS
In short: (§3)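 Broad radioligand-binding and enzyme screening panel covering 42 targets (biogenic amine and neuropeptide receptors, ion channels, neurotransmitter transporters, acetylcholinesterase). Single test concentration of 10 μM. Results expressed as binding relative to control, with a hit defined as >50% of control.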

[25] = biological target: Muscarinic acetylcholine receptor M1 (Homo sapiens) (UniProt P11229); assay: Binding affinity to recombinant human M1 acetylcholine receptor at 10 uM relative to control; in short: as §3
[26] = biological target: Neuronal acetylcholine receptor; alpha4/beta2 (Homo sapiens) (UniProt P17787+P43681); assay: Binding affinity to alpha4beta2 nAChR (unknown origin) receptor at 10 uM relative to control; format: protein-complex assay; in short: as §3
Homo sapiens = species on record: Homo sapiens; assay: Binding affinity to PDE rolipram binding site (unknown origin) receptor at 10 uM relative to control; in short: as §3
[27] = biological target: 5-hydroxytryptamine receptor 3A (Homo sapiens) (UniProt P46098); assay: Binding affinity to 5HT3 receptor (unknown origin) receptor at 10 uM relative to control; in short: as §3
Chain of 5-hydroxytryptamine receptor 3A (Homo sapiens) (P46098 whole entry): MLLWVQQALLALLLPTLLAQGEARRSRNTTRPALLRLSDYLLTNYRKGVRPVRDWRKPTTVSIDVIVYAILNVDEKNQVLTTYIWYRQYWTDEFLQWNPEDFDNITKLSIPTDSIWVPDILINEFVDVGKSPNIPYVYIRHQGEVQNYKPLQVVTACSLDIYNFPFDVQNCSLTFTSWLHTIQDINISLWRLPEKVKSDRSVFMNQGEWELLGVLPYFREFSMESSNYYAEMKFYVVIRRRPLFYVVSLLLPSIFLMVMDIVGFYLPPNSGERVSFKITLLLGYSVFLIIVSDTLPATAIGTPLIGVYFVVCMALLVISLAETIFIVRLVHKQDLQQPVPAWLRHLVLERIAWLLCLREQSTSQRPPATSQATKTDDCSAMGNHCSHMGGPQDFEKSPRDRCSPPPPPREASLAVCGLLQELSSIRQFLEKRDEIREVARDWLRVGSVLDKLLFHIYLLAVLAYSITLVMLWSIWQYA

Chain of Macrophage colony-stimulating factor 1 receptor (P07333 whole entry, the tested form may be a part): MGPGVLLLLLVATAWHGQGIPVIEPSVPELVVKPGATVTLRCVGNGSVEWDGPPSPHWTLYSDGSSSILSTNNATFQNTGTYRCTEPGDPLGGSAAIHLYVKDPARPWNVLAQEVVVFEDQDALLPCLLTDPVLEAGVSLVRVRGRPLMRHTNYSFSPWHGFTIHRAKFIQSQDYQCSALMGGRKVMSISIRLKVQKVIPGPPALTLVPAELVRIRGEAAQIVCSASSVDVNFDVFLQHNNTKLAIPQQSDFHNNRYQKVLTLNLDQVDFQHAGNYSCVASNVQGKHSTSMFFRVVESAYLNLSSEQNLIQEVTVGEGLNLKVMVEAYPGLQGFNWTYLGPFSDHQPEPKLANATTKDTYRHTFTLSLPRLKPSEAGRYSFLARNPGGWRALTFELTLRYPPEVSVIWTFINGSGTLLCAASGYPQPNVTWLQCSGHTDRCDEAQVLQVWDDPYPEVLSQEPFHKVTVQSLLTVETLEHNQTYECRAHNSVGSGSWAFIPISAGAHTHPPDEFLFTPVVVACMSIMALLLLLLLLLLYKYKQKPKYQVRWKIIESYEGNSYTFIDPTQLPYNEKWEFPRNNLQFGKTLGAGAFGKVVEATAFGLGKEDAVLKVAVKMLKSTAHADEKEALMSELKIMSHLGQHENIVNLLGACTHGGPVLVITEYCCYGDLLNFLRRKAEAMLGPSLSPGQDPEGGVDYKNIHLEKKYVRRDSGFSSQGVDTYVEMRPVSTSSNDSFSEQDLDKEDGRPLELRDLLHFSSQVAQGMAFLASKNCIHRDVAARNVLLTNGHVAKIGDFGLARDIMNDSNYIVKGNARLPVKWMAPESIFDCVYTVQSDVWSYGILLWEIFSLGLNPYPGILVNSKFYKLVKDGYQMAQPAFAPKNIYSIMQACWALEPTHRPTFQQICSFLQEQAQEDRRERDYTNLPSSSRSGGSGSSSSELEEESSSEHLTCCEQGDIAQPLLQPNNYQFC

SMILES	inhibition [1]	inhibition [2]	inhibition [3]	inhibition [4]	inhibition [5]	inhibition [6]	inhibition [7]	inhibition [8]	inhibition [9]	inhibition [10]	inhibition [11]	inhibition [12]	inhibition [13]	inhibition [14]	inhibition [15]	inhibition [16]	inhibition [17]	inhibition [18]	inhibition [19]	inhibition [20]	other results
Nc1ncc(-c2cc([C@H]3[C@@H]4CN(C5COC5)C[C@@H]43)n(CC3CC3)n2)cc1C(F)(F)F	54.1%	3.5%	2.9%	4.3%	0.6%	5.8%	14.1%	1.5%	3.9%	2.1%	10%	-0.7%	22.4%	-4.7%	1.3%	-3.8%	11.7%	-3.9%	22%	-0.1%	inhibition [21]: 11.3%; inhibition [22]: -8%; IC50 [23]: > 10 µM; Activity [24]: > 50%; Activity [25]: > 50%; Activity [26]: > 50%; Activity (Homo sapiens): > 50%; Activity [27]: > 50%
CC(C)n1nc(-c2cnc(N)c(OC(F)(F)F)c2)cc1[C@H]1[C@@H]2CN(C3COC3)C[C@@H]21	46.3%	1.5%	4.4%	5.7%	2.4%	7.8%	7.8%	9.1%	6.9%	-2.5%	4.6%	0.9%	30.3%	-4.5%	0.8%	1.1%	1.6%	0.6%	23.8%	6.1%	inhibition [21]: 11.2%; inhibition [22]: 5.3%; IC50 [23]: > 10 µM; Activity [24]: > 50%; Activity [25]: > 50%; Activity [26]: > 50%; Activity (Homo sapiens): > 50%; Activity [27]: > 50%
